pIC50: −log10 of the molar value. The source made the active and inactive calls. The rule behind the calls is not given here.
Key:
Saccharomyces cerevisiae = assay: Inhibition of Saccharomyces cerevisiae alpha-glucosidase at 200 uM using p-nitrophenyl-glycoside as substrate incubated for 20 mins followed by substrate addition measured immediately relative to control
Procedure, shortened: (§1)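 Yeast α-glucosidase from S. cerevisiae, from an enzyme stock of 2.0 units/mL, in 0.01 M potassium phosphate buffer at pH 7.0. Sample in DMSO was preincubated with enzyme for 20 min at 37 °C. p-Nitrophenyl glycoside (3 mg/mL stock) was then added and A410 read immediately at 37 °C. Inhibition % = (B−S)/B×100, with B as the DMSO blank. Screened at 200 μM; compounds above 45% inhibition went on to IC50. Triplicates.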

[1] = Inhibition of Saccharomyces cerevisiae alpha-glucosidase using p-nitrophenyl-glycoside as substrate incubated for 20 mins followed by substrate addition measured immediately; procedure, shortened: as §1
[2] = molecular target: T1, Phosphotyrosine protein phosphatase (Mycobacterium tuberculosis, UniProt A0A045ISB3); assay: Inhibition of Mycobacterium tuberculosis H37Ra PTPB expressed in Escherichia coli BL21 (DE3) using p-nitrophenyl phosphate as substrate preincubated for 10 mins followed by substrate addition measured for 5 mins by spectrophotometric analysis
T1 sequence (A0A045ISB3 whole entry): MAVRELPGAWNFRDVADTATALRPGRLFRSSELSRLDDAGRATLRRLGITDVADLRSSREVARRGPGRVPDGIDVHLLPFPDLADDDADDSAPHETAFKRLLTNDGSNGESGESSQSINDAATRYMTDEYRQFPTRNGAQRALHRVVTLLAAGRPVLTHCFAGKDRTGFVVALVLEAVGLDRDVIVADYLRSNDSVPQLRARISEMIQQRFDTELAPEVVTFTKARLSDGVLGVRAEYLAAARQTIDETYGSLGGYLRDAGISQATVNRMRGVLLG
Procedure, shortened: (§2)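 Triplicate wells; reaction buffer 50 mM Tris/100 mM NaCl, pH 7.0; p-nitrophenyl phosphate as substrate; oleanolic acid as positive control. Full details on enzyme overexpression, purification and assay are given in an earlier report.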

A549 = assay: Cytotoxicity against human A549 cells by MTT assay; assay type: functional, cell-based
Procedure, shortened: (§3)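 MTT read-out in human cell lines A549, HepG2, HeLa, MCF-7 and HEK293T. Compounds were tested at 100 μM. Other details follow a prior report.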

HepG2 = assay: Cytotoxicity against human HepG2 cells by MTT assay; assay type: functional, cell-based; procedure, shortened: as §3
HeLa = assay: Cytotoxicity against human HeLa cells by MTT assay; assay type: functional, cell-based; procedure, shortened: as §3
MCF7 = assay: Cytotoxicity against human MCF7 cells by MTT assay; assay type: functional, cell-based; procedure, shortened: as §3
HEK-293T = assay: Cytotoxicity against human HEK293T cells by MTT assay; assay type: functional, cell-based; procedure, shortened: as §3
[3] = molecular target: T2, Phosphotyrosine protein phosphatase (Mycobacterium tuberculosis) (UniProt A0A045ISB3); assay: Inhibition of Mycobacterium tuberculosis H37Ra PTPB expressed in Escherichia coli BL21 (DE3) at 50 uM using p-nitrophenyl phosphate as substrate preincubated for 10 mins followed by substrate addition measured for 5 mins by spectrophotometric analysis; procedure, shortened: as §2
T2 sequence (whole entry): T1 sequence (A0A045ISB3 whole entry)

Structure (SMILES)	inhibition (Saccharomyces cerevisiae) [%]	pIC50 [1]	pIC50 [2]	Activity (A549)	Activity (HepG2)	Activity (HeLa)	Activity (MCF7)	Activity (HEK-293T)	inhibition [3]
C[C@H](O)Cc1cc2c(O)c(O)cc(O)c2c(=O)o1	91	4.39	4.68	inactive	inactive	inactive	inactive	inactive	–
COc1cc(O)c2c(=O)oc(C[C@@H](Cl)CO)cc2c1O	66	3.96	–	inactive	inactive	inactive	inactive	inactive	inactive
COC(=O)[C@@H]1[C@H](C(=O)OC)[C@H](c2cc3cc(OC)cc(O)c3c(=O)o2)[C@@H]1c1cc2cc(OC)cc(O)c2c(=O)o1	23	–	–	inactive	inactive	inactive	inactive	inactive	inactive
COc1cc(O)c2c(=O)oc(C[C@@H](Cl)CO)cc2c1	58	3.80	–	inactive	inactive	inactive	inactive	inactive	inactive
COc1cc(O)c2c(=O)oc(C[C@@H](O)CO)cc2c1O	83	4.11	–	inactive	inactive	inactive	inactive	inactive	inactive
COc1cc(O)c2c(=O)oc(C[C@@H]3O[C@@H]3C(C)=O)cc2c1	95	4.42	–	inactive	inactive	inactive	inactive	inactive	inactive
COc1cc(O)c2c(=O)oc(C[C@@H](O)C(Cl)Cl)cc2c1	69	3.99	–	inactive	inactive	inactive	inactive	inactive	inactive
COC(=O)[C@@H]1[C@H](C(=O)OC)[C@@H](c2cc3cc(OC)cc(O)c3c(=O)o2)[C@H]1c1cc2cc(OC)cc(O)c2c(=O)o1	18	–	–	inactive	inactive	inactive	inactive	inactive	inactive
COc1cc(O)c2c(=O)oc(C[C@@H](O)CCl)cc2c1	41	–	–	inactive	inactive	inactive	inactive	inactive	inactive
COc1cc(O)c2c(=O)oc(C[C@@H](O)CO)cc2c1	43	–	–	inactive	inactive	inactive	inactive	inactive	inactive
C[C@H]1O[C@H](O[C@H]2[C@H](O)[C@@H](O)[C@@H](O[C@H]3[C@H](O)[C@@H](O)C(O)O[C@@H]3CO)O[C@@H]2CO)[C@H](O)[C@@H](O)[C@@H]1N[C@H]1C=C(CO)[C@@H](O)[C@H](O)[C@H]1O (stereo partly specified) [ACARBOSE]	19	3.32	–	–	–	–	–	–	–
COc1cc(O)c2c(=O)oc(C[C@@H](O)CC(C)=O)cc2c1	38	–	–	inactive	inactive	inactive	inactive	inactive	inactive
COc1cc(O)c2c(=O)oc(C[C@H](C)O)cc2c1	33	–	–	inactive	inactive	inactive	inactive	inactive	inactive
COc1cc(O)c2c(=O)oc(C[C@@H](O)C(Cl)Cl)cc2c1O	91	4.35	–	inactive	inactive	inactive	inactive	inactive	inactive
CC1(C)CC[C@]2(C(=O)O)CC[C@]3(C)C(=CC[C@@H]4[C@@]5(C)CC[C@H](O)C(C)(C)[C@@H]5CC[C@]43C)[C@@H]2C1 [OLEANOLIC_ACID]	–	–	4.66	–	–	–	–	–	–
